Source: PubChem BioAssay
Xi reactivation: X-chromosome reactivation activator; XiGFP mouse fibroblasts, % GFP-positive cells imaging, 3 d; cells co-treated with 5-aza-dC sensitizer; scaled so ellipticine positive control = 100%; 0.055% of 360,000 active; activation, % at 7.58 µM;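 active = mean normalized replicate activation at least 10% and every replicate at or above 10%; inconclusive = only one of the two criteria met; inactive = mean below 10% and not all replicates reach 10%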;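 note: 0% = median of on-plate neutral control wells and 100% = ellipticine 6 µM median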
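Assay system – SV40-immortalized XiGFP fibroblast cells, line 68-5-11 · Buffer or medium – DMEM supplemented with 5-aza-dC as sensitizing agent · Dosing – one concentration, pinned · Benchmarks – positive control ellipticine, 6 µM final · Times – 3 days compound exposure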
DENV2 CPE rescue: protects cells from dengue virus 2 cytopathic effect | DENV2-infected cells, cytopathic effect rescue, plate reader | CPE inhibition, % at 9.99 µM | 1.7% of 350,000 active | AID 651640; in the data active = CPE inhibition above about 20%, passing the limit was not always enough; inconclusive = no clear call, values can overlap the other calls; tested in BHK-21 cells;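 note: 0% = median of neutral control wells and 100% = median of positive control wells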
S100A4 MyoIIA: blocks human S100A4 binding to myosin IIA peptide; P26447; S100A4/TAMRA-MyoIIA peptide fluorescence polarization; inhibition, % at 10.7 µM; 0.14% of 360,000 active;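 active = mean inhibition of at least 70% across replicates, with every replicate also reaching that level; inconclusive = mean inhibition reaches 70% but some replicates fall short; inactive = mean inhibition below 70%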
Target sequence (P26447 whole entry, looked up): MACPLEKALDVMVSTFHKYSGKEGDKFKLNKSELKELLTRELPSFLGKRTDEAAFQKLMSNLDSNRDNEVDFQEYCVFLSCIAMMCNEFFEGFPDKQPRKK
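assay system = human S100A4 monomer with TAMRA-labelled myosin IIA peptide | also added = labelled myosin peptide probe, 5 nM | incubation = 5 min between mix addition and reading | control set = DMSO and TFP controls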
E-sel inducer: E-selectin induction on HUVECs | 0.37% of 260,000 active | P16581 | HUVEC E-selectin immunofluorescence imaging; normalized: neutral wells 0, TNF-alpha wells 100 | activation, % at 7.58 µM;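 active = mean E-selectin-positive cell signal at least 10% of the positive control, reached in at least 60% of replicates, without over 20% cell loss; inconclusive = no rule given, readout overlaps actives, possibly toxicity-flagged; inactive = the rest, including those meeting only one limit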
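Test system: HUVEC | Signal: Immunofluorescence imaging | Read-out: Percent E-selectin-positive cells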
An asterisk follows results filed as active; ! = not active in a repeat. This is a sample that favours compounds with a hit; in the whole collection about 2% have one here.

Screening CC(=O)N1CC[C@@H]2[C@@H](CO)Nc3ccc(-c4cccc(F)c4)cc3[C@@H]21 returned Xi reactivation 0, DENV2 CPE rescue 29*, S100A4 MyoIIA 2 and E-sel inducer 0.
`Nc1cccnc1Oc1ccc(F)cc1` gave Xi reactivation 0, DENV2 CPE rescue 0, S100A4 MyoIIA -5 and E-sel inducer -1.
For COc1ccccc1CN1CC(C(=O)N(C)CCCn2nc(C)cc2C)CCC1=O (stereo not drawn) the results were Xi reactivation 0, DENV2 CPE rescue 52*, S100A4 MyoIIA -2 and E-sel inducer 0.
COc1ccc(NC(=O)N2[C@@H]3CNC[C@H]2C3c2ccc(/C=C/c3ccccc3)cc2)cc1 (stereo partly drawn) was read as Xi reactivation 0, DENV2 CPE rescue 25*, S100A4 MyoIIA 11 and E-sel inducer 0.
Screening C[C@@H]1CCCCO[C@H](CN(C)Cc2ccc(C(F)(F)F)cc2)[C@@H](C)CN([C@@H](C)CO)C(=O)c2cc(NC(=O)CCC(F)(F)F)ccc2O1 returned Xi reactivation -1, DENV2 CPE rescue 21*, S100A4 MyoIIA -8 and E-sel inducer 1.
For COc1ccc(S(=O)(=O)N(C)C[C@@H]2Oc3ccc(N(C)C)cc3CC(=O)N([C@H](C)CO)C[C@@H]2C)cc1 the results were Xi reactivation 0, DENV2 CPE rescue 23*, S100A4 MyoIIA 4 and E-sel inducer 0.
`C[C@H](CO)N1C[C@H](C)[C@H](CN(C)C(=O)C2CCC2)Oc2ncc(C3=CCCC3)cc2C1=O` gave Xi reactivation -1, DENV2 CPE rescue 30*, S100A4 MyoIIA -1 and E-sel inducer 0.
Screening C[C@@H]1CN([C@@H](C)CO)C(=O)c2cc(NC(=O)Nc3ccc4c(c3)OCO4)ccc2O[C@H]1CN(C)S(=O)(=O)c1ccc(F)cc1 returned Xi reactivation 0, DENV2 CPE rescue -8, S100A4 MyoIIA -3 and E-sel inducer -15.
`N=c1oc2ccc(Br)cc2cc1C(=O)NCc1ccc(F)cc1` gave Xi reactivation 0, DENV2 CPE rescue -7, S100A4 MyoIIA 4 and E-sel inducer 0.
Screening N#C[C@H]1[C@@H](c2ccccc2-c2ccc(F)cc2)[C@@H](CO)N1c1ncc(-c2ccccc2)s1 returned Xi reactivation 0, DENV2 CPE rescue 23*, S100A4 MyoIIA -21 and E-sel inducer 0.
Screening COc1ccc(-c2cc(NC(C)=O)c3ncc(-c4cccc(C(C)=O)c4)n3c2)cc1OC returned Xi reactivation 0, DENV2 CPE rescue 49*, S100A4 MyoIIA -4 and E-sel inducer 0.
For COc1ccccc1CCC(=O)NC1CCCN(c2ccc(C(F)(F)F)cn2)C1 (stereo not drawn) the results were Xi reactivation 0, DENV2 CPE rescue -3 and S100A4 MyoIIA -3.
`CC(C)c1cn(CC[C@@H]2CC[C@H](NC(=O)C3CCOCC3)[C@H](CO)O2)nn1` gave Xi reactivation 5, DENV2 CPE rescue 31*, S100A4 MyoIIA 14 and E-sel inducer 3.
`COc1ccc(S(=O)(=O)Nc2ccc3c(c2)C(=O)N([C@H](C)CO)C[C@@H](C)[C@@H](CN(C)S(C)(=O)=O)OCCCC[C@@H](C)O3)cc1` gave Xi reactivation 0, DENV2 CPE rescue 49*, S100A4 MyoIIA -15 and E-sel inducer 0.
CCN(CC)c1ccc2cc(C(=O)NCc3ccc(F)cc3)c(=N)oc2c1 was read as Xi reactivation 0, DENV2 CPE rescue 26*, S100A4 MyoIIA 7 and E-sel inducer 8.
`COc1cc(NC(=O)Nc2nc(C(N)CCc3ccccc3)cs2)cc(OC)c1OC` (stereo not drawn) gave Xi reactivation 0, DENV2 CPE rescue 0, S100A4 MyoIIA -5 and E-sel inducer 0.
Screening COc1cccc(-c2ccc([C@@H]3[C@H](CO)N4CCCCN(CC5CCOCC5)C[C@@H]34)cc2)c1 returned DENV2 CPE rescue -4 and S100A4 MyoIIA 5.
C[C@H]1CN([C@@H](C)CO)C(=O)c2cc(NC(=O)Nc3ccc(C(F)(F)F)cc3)ccc2O[C@H]1CN(C)Cc1ccc(Cl)c(Cl)c1 was read as Xi reactivation -1, DENV2 CPE rescue inconclusive, S100A4 MyoIIA -3 and E-sel inducer -3.
COc1ccc2c3c([nH]c2c1)[C@@H](CO)N(C(=O)c1cccnc1)CC31CCN(Cc2ccccc2)CC1 was read as Xi reactivation 1, DENV2 CPE rescue -25, S100A4 MyoIIA -50 and E-sel inducer 0.
For O=C(c1cccnc1)N1C[C@@H]2[C@H](c3ccccc31)[C@H](CO)N2CC1CCCCC1 the results were Xi reactivation 0, DENV2 CPE rescue 29*, S100A4 MyoIIA 4 and E-sel inducer -1.
For O=C(CN1CCOCC1)N1CCCCN2[C@H](C1)[C@H](c1ccc(C#Cc3ccccc3F)cc1)[C@@H]2CO the results were Xi reactivation 0, DENV2 CPE rescue 43*, S100A4 MyoIIA -14 and E-sel inducer 0.
`C[C@@H](NC(=O)[C@@H]1N[C@@H]2c3ccc(-c4cccnc4)c(=O)n3C[C@@H]2[C@H]1CO)c1ccccc1` gave Xi reactivation 0, DENV2 CPE rescue 2, S100A4 MyoIIA 14 and E-sel inducer 0.
`O=C(NCc1ccccc1)C(c1ccncc1)n1c(=O)c(-c2ccccc2)nc2ccccc21` (stereo not drawn) gave Xi reactivation 1, DENV2 CPE rescue 40*, S100A4 MyoIIA -2 and E-sel inducer 0.
COc1ccc(CN(C)C[C@H]2OCCCC[C@H](C)Oc3ccc(NS(=O)(=O)c4ccc(Cl)cc4)cc3C(=O)N([C@@H](C)CO)C[C@@H]2C)cc1 was read as Xi reactivation 0, DENV2 CPE rescue 30* and S100A4 MyoIIA 1.
Screening COc1cccc(C#Cc2ccc3c(c2)[C@@H]2[C@@H](CCN2S(=O)(=O)c2ccccc2)[C@@H](CO)N3)c1 returned Xi reactivation 0, DENV2 CPE rescue 45*, S100A4 MyoIIA 48 and E-sel inducer -1.
For COc1ccc(-c2oc3ccc(-c4cc(OC)c(OC)c(OC)c4)cc3c2-c2ccc(OC)nc2)cc1 the results were Xi reactivation 0, DENV2 CPE rescue 80*, S100A4 MyoIIA 6 and E-sel inducer 0.
Screening CCc1c(C2(O)CCCCC2)[nH]c2c(C(=O)OC)cc(Cl)cc12 returned Xi reactivation 0, DENV2 CPE rescue 30*, S100A4 MyoIIA 4 and E-sel inducer 0.
CCN1C(=O)[C@H]2[C@@H](c3ccc(-c4ccc5c(c4)OCO5)c(OC)c3)N[C@@](C)(C(=O)OC)[C@H]2C1=O was read as Xi reactivation 0, S100A4 MyoIIA 99* and E-sel inducer 0.
Screening C[C@@H]1CN([C@H](C)CO)C(=O)c2cc(C#Cc3ccc(F)cc3)cnc2O[C@H]1CN(C)C returned Xi reactivation 0, DENV2 CPE rescue -7 and S100A4 MyoIIA -5.
`COc1ccc2c3c(n(C)c2c1)[C@@H](CO)N(C(=O)C1CCCCC1)CC31CCN(C(=O)c2ccncc2)CC1` gave Xi reactivation 0, DENV2 CPE rescue 42*, S100A4 MyoIIA 1 and E-sel inducer 0.
